The text below walks through data of article PMC5731459 (Science translational medicine, 2017).

≈ marks a conversion by molar mass, not a printed value. Where “and” joins values, the source holds several entries; their conditions need not be identical. Identical values can stand only once. Like-named read-outs stand apart in the source and are kept apart here. Bounds are passed on as bounds.

Data set [1] relates to P. falciparum Dd2 parasites. The experiment in a line: microbe, parasite or virus in culture. The class given is cell-based. As to conditions: Plasmodium falciparum.
Data set [2] deals with P. falciparum stage V gametocytes (oocysts in mosquito midgut). Nature of the data set: Indirect standard membrane-feeding assay. The data set is classed as cell-based. As to conditions: Plasmodium falciparum, 24 h, read-out: inhibition of oocyst formation (potency).
For data set [3], the system named is P. falciparum stage V gametocytes. The experiment in a line: Male gamete formation. To be noted: Plasmodium falciparum, 24 h, read-out: potency, inhibition of exflagellation. The class given is cell-based.
In another data set the test system is P. falciparum. The experiment in a line: PKPD. The data set is classed as in vivo, Plasmodium falciparum. Summed up: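 A direct-effect composite Emax PKPD model was fitted to humanized SCID mouse P. falciparum efficacy data, allowing for change in kill rate at higher doses. Inputs were modeled blood concentrations from individual-mouse whole-blood PK after once-daily oral dosing for 4 days. The model gave MIC, EC50/EC90 for kill rate and predicted parasitemia after 4 days.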

Data set [4] concerns drug-sensitive 3D7 P. falciparum strain. Nature of the data set: P. falciparum humanized SCID mouse efficacy model. The data set is classed as in vivo, Plasmodium falciparum. To be noted: once daily oral for four consecutive days. An outline of the steps: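 Humanized SCID mice were infected with P. falciparum 3D7. From day 3 after infection, test compound was given orally once daily for 4 days, one mouse per dose level. Blood parasitemia was measured by flow cytometry and ED90 was read at day 7. Whole-blood drug levels were sampled 0–23 h after the first dose (LLOQ 1 ng/mL).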

For data set [5] the following is noted: rats; cited from earlier work.
The next data set relates to P. falciparum 3D7 strain. Nature of the data set: In vitro parasite reduction ratio. The data set is classed as cell-based, Plasmodium falciparum. As to conditions: 10× IC50.
The nature of the next data set: in vivo. As to conditions: male (mice, rats), female (monkeys, dogs), Swiss outbred (mice), Sprague Dawley (rats), beagle (dogs), mouse, rat, dog, cynomolgus monkey, iv.
The subject of data set [6] is P. falciparum late-stage (stages IV and V) gametocytes expressing luciferase. Nature of the data set: Gametocyte viability assay. The class given is cell-based, Plasmodium falciparum.
For data set [7], the system named is P. cynomolgi liver-stage parasites. Nature of the data set: P. cynomolgi liver-stage assay, IC99. The data set is classed as cell-based, Plasmodium cynomolgi.
Data set [8] in a line: Plasma concentrations in the radical cure monkey study. The data set is classed as in vivo, Macaca mulatta.
For data set [9] the following is noted: pH 6.5; cited from earlier work.
Data set [10] has as its system Dd2 multidrug-resistant parental line. The experiment in a line: Cross-resistance test, parental line. The class given is cell-based. As to conditions: Plasmodium falciparum.
A short description of data set [11]: Plasma concentrations in the prophylactic monkey study. The data set is classed as in vivo, Macaca mulatta. To be noted: po, 20 mg/kg.
Data set [12] concerns P. falciparum late-stage gametocytes (stages IV and V). Nature of the data set: Gametocyte viability assay. The class given is cell-based. To be noted: Plasmodium falciparum, read-out: IC50, gametocyte viability (pLDH).
Data set [13] deals with P. berghei. Nature of the data set: Mouse-to-mouse transmission model. The data set is classed as in vivo, Plasmodium berghei. To be noted: 2 mg/kg oral; compared to 6.1 days in control mice. Summed up: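 Female TO mice (6–8 weeks) were infected i.p. with P. berghei clone 507cl1. On day 9, after exflagellation was confirmed, each received one 2 mg/kg oral gavage dose; controls were atovaquone 0.3 mg/kg and sulfadiazine 8.4 mg/kg i.p. Mosquitoes fed, then at day 21 bit naive mice for 20 min. Smears on days 4–10 set patency. Duplicates were combined by generalized linear mixed model against no-drug control.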

In data set [14] the test system is P. falciparum stage V gametocytes (oocysts in mosquito midgut). Nature of the data set: Direct standard membrane-feeding assay. To be noted: Plasmodium falciparum, read-out: inhibition of the formation of oocysts. The data set is classed as cell-based.
Data set [15] concerns parasites bearing PfPI4K mutation H1484Y. The experiment in a line: Cross-resistance test, transgenic PI4K-H1484Y line. The class given is cell-based. As to conditions: Plasmodium falciparum.
The target of another data set is ATM (Q13315) (Homo sapiens, UniProt Q13315). Nature of the data set: Chemoproteomic pull-down in K562 cell extract. The data set is classed as binding. Summed up: (§1)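 They were incubated 1 h at 4°C with K562 extract (5 mg) preincubated with test compound or buffer. Eluates were alkylated, separated by SDS gel and quantified by isobaric mass tagging LC-MS/MS.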
Sequence of ATM (Q13315) (Q13315 whole entry): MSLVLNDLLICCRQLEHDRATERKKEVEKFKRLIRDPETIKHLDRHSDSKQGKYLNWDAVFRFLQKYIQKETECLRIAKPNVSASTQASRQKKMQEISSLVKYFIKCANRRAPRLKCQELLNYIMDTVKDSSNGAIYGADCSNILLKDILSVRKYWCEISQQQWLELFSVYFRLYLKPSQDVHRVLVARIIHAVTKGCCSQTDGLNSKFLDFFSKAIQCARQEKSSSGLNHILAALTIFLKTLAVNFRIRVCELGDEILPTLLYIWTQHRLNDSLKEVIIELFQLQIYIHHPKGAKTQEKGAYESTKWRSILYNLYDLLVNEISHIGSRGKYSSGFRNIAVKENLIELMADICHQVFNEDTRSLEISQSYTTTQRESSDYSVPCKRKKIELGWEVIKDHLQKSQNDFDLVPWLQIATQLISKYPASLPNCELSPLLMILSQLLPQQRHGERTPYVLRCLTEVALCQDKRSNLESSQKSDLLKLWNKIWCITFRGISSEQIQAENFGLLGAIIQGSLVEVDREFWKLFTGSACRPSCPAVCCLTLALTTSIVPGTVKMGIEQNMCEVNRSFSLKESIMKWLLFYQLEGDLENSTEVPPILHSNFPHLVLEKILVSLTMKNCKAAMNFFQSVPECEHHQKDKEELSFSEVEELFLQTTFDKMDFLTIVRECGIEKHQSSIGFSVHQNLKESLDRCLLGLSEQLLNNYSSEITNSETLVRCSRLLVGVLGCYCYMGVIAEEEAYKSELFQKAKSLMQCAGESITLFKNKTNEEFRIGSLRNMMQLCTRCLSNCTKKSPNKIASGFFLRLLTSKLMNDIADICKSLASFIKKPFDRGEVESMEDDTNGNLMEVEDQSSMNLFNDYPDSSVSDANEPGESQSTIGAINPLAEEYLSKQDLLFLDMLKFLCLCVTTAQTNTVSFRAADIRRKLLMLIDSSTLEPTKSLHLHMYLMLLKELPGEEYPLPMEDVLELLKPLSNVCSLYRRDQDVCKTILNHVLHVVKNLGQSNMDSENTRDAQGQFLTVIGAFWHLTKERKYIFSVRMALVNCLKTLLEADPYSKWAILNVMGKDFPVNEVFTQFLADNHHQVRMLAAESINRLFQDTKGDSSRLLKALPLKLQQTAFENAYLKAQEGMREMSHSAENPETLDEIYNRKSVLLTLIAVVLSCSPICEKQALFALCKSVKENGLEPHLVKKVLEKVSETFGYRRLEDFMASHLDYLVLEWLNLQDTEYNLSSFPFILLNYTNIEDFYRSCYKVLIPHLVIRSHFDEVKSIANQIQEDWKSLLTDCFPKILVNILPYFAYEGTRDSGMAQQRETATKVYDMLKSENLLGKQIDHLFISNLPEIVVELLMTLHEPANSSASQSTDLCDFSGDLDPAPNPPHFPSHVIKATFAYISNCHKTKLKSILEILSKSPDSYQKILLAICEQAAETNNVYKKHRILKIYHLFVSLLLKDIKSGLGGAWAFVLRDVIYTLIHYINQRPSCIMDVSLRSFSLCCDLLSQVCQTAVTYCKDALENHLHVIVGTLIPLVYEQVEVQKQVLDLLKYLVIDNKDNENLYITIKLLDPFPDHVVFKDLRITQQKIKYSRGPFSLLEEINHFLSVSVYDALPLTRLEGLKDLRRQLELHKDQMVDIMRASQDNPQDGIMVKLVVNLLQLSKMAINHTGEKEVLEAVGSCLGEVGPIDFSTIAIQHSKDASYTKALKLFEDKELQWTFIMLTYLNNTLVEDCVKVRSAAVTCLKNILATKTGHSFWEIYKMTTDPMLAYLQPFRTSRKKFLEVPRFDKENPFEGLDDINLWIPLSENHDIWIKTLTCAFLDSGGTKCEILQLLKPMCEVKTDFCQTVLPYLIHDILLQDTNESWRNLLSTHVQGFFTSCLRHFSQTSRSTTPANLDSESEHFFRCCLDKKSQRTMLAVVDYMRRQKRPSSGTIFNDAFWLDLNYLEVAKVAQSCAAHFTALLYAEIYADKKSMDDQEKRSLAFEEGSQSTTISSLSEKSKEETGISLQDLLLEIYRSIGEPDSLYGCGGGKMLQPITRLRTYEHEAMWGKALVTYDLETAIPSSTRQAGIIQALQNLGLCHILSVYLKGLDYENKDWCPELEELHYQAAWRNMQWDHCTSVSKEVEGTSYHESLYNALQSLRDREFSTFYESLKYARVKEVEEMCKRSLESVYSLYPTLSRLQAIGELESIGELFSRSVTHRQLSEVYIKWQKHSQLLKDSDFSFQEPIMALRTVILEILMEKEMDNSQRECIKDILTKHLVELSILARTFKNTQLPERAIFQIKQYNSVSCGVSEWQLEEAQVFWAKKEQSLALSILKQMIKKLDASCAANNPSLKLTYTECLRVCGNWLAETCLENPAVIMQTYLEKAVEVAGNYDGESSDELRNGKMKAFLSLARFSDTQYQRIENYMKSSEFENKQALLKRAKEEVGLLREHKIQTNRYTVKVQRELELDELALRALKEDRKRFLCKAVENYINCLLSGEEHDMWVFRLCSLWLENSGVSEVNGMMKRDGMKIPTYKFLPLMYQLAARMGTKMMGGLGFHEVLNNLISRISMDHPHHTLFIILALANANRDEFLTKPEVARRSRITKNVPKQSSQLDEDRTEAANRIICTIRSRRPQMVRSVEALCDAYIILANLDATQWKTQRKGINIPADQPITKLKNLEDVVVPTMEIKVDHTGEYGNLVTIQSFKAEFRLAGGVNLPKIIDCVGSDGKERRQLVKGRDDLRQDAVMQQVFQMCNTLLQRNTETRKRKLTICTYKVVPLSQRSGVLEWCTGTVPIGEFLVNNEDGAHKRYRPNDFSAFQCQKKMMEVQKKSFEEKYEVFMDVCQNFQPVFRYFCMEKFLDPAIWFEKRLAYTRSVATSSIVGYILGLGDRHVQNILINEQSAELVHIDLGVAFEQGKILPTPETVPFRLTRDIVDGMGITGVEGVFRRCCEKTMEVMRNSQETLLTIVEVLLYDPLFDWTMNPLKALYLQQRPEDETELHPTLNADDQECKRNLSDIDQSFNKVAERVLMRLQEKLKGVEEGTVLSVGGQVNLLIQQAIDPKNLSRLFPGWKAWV
A further data set concerns the target PI4KA (P42356) (Homo sapiens, UniProt P42356). Nature of the data set: Chemoproteomic pull-down in K562 cell extract. The data set is classed as binding. An outline of the steps: as §1
Data set [16] addresses T1, PfPI4K (Plasmodium falciparum, UniProt Q8I406). The experiment in a line: Chemoproteomic competition binding, Kinobeads.
A short description of data set [17]: Protein binding and blood-to-plasma partitioning. The class given is in vitro ADME.
Data set [18] relates to P. falciparum NF54 strain. Nature of the data set: Erythrocytic IC50 speed and stage specificity assays. The data set is classed as cell-based, Plasmodium falciparum.
The next data set deals with PI4KB (Q9UBF8) (Homo sapiens, UniProt Q9UBF8). The experiment in a line: Chemoproteomic pull-down in K562 cell extract. The data set is classed as binding. An outline of the steps:
as §1

The subject of data set [19] is P. berghei. Nature of the data set: P. berghei mouse efficacy model. The class given is in vivo, Plasmodium berghei.
Data set [20] concerns parasites bearing PfPI4K mutation S1320L. The experiment in a line: Cross-resistance test, transgenic PI4K-S1320L line. To be noted: Plasmodium falciparum. The data set is classed as cell-based.
The subject of data set [21] is P. berghei-infected HepG2 liver cells. Nature of the data set: P. berghei liver-stage phenotyping in HepG2 cells. The data set is classed as cell-based, Plasmodium berghei. To be noted: 460 nM, 2 to 8 hours after infection. Summed up: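 Extracellular sporozoites were washed off at 2 h, then cells were exposed to 460 nM test compound or DMSO vehicle. Cells were fixed 8 h after invasion, immunolabeled and imaged by confocal microscopy.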

Another data set addresses TNIK (Q9UKE5) (Homo sapiens, UniProt Q9UKE5). Nature of the data set: Chemoproteomic pull-down in K562 cell extract. The class given is binding. An outline of the steps:
as §1

For data set [22], the system named is P. falciparum early-stage (stages I to III) gametocytes expressing luciferase. The experiment in a line: Gametocyte viability assay. The data set is classed as cell-based, Plasmodium falciparum.
The test system of data set [23] is P. falciparum (NF54 drug-sensitive strain). Nature of the data set: [3H]-hypoxanthine incorporation assay, asexual blood-stage parasites. The class given is cell-based. As to conditions: Plasmodium falciparum, NF54, 72 h.
Data set [24] is described as follows: Allometric scaling to human pharmacokinetics and dose.
Data set [25] concerns the target T1, PfPI4K. The experiment in a line: Chemoproteomic competition binding, immobilized MMV666845 beads.
The test system of the next data set is P. cynomolgi. Nature of the data set: Radical cure study in P. cynomolgi-infected rhesus macaques. As to conditions: 20 mg/kg oral daily for 5 days, Cmax 5697 ng/ml.
[26] abbreviates: Plasmodium falciparum, read-out: IC50, gametocyte viability (luciferase).

Sequence of PI4KA (P42356) (P42356 whole entry): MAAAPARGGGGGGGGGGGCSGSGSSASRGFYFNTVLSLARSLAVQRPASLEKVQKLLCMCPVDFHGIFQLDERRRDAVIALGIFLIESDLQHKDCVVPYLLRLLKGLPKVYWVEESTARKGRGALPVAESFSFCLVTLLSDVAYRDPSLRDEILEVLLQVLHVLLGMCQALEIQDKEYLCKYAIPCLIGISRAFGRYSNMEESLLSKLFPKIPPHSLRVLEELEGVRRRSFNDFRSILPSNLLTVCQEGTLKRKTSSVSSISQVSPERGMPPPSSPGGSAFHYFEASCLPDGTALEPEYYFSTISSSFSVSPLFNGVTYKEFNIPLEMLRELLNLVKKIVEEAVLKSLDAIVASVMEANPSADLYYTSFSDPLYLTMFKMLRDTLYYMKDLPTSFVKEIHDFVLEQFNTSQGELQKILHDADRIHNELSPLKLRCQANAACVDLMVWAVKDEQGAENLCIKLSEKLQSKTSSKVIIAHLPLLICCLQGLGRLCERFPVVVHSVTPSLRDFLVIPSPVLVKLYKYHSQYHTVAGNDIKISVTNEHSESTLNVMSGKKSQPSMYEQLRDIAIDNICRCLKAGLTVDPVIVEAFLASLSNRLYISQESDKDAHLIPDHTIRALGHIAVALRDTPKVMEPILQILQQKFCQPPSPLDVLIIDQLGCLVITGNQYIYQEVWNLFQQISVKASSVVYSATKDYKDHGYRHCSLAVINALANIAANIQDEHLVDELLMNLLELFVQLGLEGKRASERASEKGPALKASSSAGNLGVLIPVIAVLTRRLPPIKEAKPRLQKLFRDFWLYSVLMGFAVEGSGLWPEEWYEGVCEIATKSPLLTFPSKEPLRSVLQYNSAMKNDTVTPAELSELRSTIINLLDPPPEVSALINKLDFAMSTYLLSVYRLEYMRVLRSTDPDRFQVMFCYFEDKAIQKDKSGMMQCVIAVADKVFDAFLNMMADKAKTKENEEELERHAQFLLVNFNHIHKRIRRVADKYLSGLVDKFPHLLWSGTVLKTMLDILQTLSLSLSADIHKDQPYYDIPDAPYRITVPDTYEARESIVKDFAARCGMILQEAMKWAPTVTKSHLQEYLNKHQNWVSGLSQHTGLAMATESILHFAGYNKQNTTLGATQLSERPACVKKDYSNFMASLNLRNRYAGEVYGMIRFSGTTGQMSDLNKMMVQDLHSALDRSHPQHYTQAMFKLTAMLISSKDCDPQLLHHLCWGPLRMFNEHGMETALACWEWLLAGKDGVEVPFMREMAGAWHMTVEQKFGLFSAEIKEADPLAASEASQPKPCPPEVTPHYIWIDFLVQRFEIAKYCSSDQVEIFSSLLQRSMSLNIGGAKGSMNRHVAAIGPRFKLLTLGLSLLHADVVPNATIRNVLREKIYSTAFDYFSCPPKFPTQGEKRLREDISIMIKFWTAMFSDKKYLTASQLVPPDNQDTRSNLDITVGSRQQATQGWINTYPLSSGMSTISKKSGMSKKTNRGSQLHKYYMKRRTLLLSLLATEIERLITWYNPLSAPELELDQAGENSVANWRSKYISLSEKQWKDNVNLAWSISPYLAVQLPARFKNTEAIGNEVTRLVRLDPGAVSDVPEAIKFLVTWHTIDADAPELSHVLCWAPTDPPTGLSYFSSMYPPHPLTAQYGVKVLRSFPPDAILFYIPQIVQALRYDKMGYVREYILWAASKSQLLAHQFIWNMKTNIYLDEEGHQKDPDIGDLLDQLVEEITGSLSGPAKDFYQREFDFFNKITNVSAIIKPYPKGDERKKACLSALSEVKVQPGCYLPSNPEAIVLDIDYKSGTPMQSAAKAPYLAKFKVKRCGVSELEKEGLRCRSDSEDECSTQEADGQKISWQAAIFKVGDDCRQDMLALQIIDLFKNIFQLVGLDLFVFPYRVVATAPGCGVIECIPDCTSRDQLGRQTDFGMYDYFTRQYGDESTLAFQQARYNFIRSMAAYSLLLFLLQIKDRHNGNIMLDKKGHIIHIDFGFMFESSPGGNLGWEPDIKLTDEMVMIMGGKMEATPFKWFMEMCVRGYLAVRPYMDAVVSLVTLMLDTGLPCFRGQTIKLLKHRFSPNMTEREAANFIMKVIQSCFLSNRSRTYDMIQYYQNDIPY

As for `CS(=O)(=O)c1ccc(-c2cnc(N)c(-c3ccc(C(F)(F)F)nc3)c2)cc1` [MMV390048], the IC50 was 0.016 µM in [1] (DD2); 0.07 to 0.09 µM in [1] (DD2, read-out: IC50 of resistant clones); 0.111 µM in [2]; 0.09 µM in [3]; 0.14 µM in data set [6] (setting [26]); 0.0227 µM in data set [10]. Further, the IC50 in data set [12] was 0.285 µM; in data set [15] it was 0.0628 µM; in [20], 0.0577 µM; in data set [22] (setting [26]) it was 0.214 µM. In the data set on P. falciparum (dose of 1 mg/kg (highest predicted kill rate)), the “parasitemia at the end of 4 days” value is recorded as less than 0.01%. The “MIC to inhibit growth” value in the data set with P. falciparum (modeled blood concentration) is 0.071 mg/L (≈ 0.18 µM). Also, the “ED90 at day 7” value in data set [4] is recorded as 0.57 mg/kg. For the same compound, the absorption result in data set [5] was “well absorbed”. Also, the lag phase in the data set with P. falciparum 3D7 strain was found to be 24 h. For the same compound, in “in vivo”, the Vd fell in the range of 1.3 to 3 L/kg. This compound also showed a clearance in the data set “in vivo” of 0.036 to 0.39 L/h/kg. The “late-stage gametocytes killed faster than early-stage” value in data set [6] stood at 2.5 times. In addition, the “rate of onset of action” value in data set [6] (luciferase-expressing gametocytes) amounted to 24 h. The “clearance rate (slope)” value in [6] (stage IV and V, at IC50 concentration over 3 days) is −15.49; in data set [22] (stage I to III, at IC50 concentration over 3 days), −6.09. Also, the “liver-stage IC99 (in vitro)” value in data set [7] came out at 90 nM. The “in vivo IC99 (estimated)” value in data set [7] (in vitro IC99 corrected for AlbuMAX binding and plasma protein binding) is 353 ± 32 nM and 138 ± 13 ng/ml. Besides, in data set [8] (20 mg/kg oral daily for 5 days), the “time plasma concentration above liver-stage IC99” value turned out to be 15.8 days. The Cmax in data set [8] (monkey, plasma, po, 20 mg/kg) amounted to 5.7 µg/mL; in [11] it was 1.98 µg/mL. Moreover, the “time plasma concentration above blood-stage MIC” value in data set [8] (rhesus macaque (Macaca mulatta), in vivo) worked out at 20 days. Moreover, the kinetic solubility entry in [9] is given as “not optimal”. Moreover, the half-life in data set [11] is approximately 30 h. Besides, the “Prepatency (±SEM)” value with P. berghei [13] was 6.8 days (±0.28). In addition, the inhibition at 1000 µM in [14] is less than 25%. The binding affinity result at ATM (Q13315) and at TNIK (Q9UKE5) was “low binding affinity” throughout. Also, the binding result at PI4KA (P42356) and at PI4KB (Q9UBF8) was “did not observe any binding” each time. The equilibrium dissociation constant (Kd) at PfPI4K [16] turned out to be 0.1 µM; on PfPI4K [25], 0.3 µM. Besides, in data set [17], the “serum albumin (AlbuMAX) binding” value was 54%. Also, in data set [17] (plasma, protein binding, used for MIC correction), the free fraction (fraction unbound) was 0.139. Moreover, the blood-stage specificity profile result in [18] is on record as “highest activity against the young schizont stage”. For the same compound, in the data set on P. berghei [19] (Plasmodium berghei, in Mus musculus, po, 72 h), the ED50 was 0.57 mg/kg. The ED90 in the data set on P. berghei [19] (four oral administrations (4, 24, 48, 72 hours after infection), measured at 96 hours) was found to be 1.1 mg/kg. In addition, the “in vivo parasite clearance rate” value in the data set on P. berghei [19] (single oral dose 100 mg/kg) is given as “intermediate”. For the same compound, in [21], the “localization of parasitophorous vacuole membrane protein UIS4” value is “mislocalization”. The same compound had a concentration for an effect of 90% (IC90) in data set [23] of 0.04 µM. Also, the “predicted elimination half-life in humans” value in data set [24] was “about 90 hours”. Also, in data set [24], the “predicted plasma clearance in humans” value is 0.02 liter/hour per kg. Moreover, the “predicted volume of distribution in humans” value in data set [24] was 2.8 L/kg. For the same compound, the “effect of excess free compound on capture of P. falciparum PI4K by the beads” value at PfPI4K [25] (excess compound (10 µM for MMV390048)) is “competitively inhibited”. For the same compound, in the data set on P. cynomolgi, the observed toxicity result was “without any observed toxicity”.

Turning to `C[C@H]1[C@@H](O)O[C@@H]2O[C@@]3(C)CC[C@H]4[C@H](C)CC[C@@H]1[C@@]24OO3` [dihydroartemisinin, reference compound], in [12], the IC50 is 0.012 µM.

`CCc1nc(N)nc(N)c1-c1ccc(Cl)cc1` [pyrimethamine, reference compound]: the “IC50 fold higher at 24-hour compared to 72-hour time point” value in [18] (unsynchronized culture) was 7.8 fold.

In general, Vd refers to the apparent volume that relates the amount in the body to the concentration in plasma or blood. The term clearance denotes the volume of plasma or blood freed of the substance per unit of time. As usually defined, the Cmax is the highest concentration seen after dosing. Usually half-life stands for how long it takes for the measured level to halve. The term inhibition denotes the relative decrease from the control value, in per cent. The Kd is the free concentration of one partner at which half of the binding sites on the other are occupied at equilibrium, for simple one-to-one binding. As usually defined, the fraction unbound is the share of the substance not bound to proteins or other matrix. The ED50 is the midpoint of the dose-response relation. Broadly, the IC90 is the concentration needed for an effect of 90%.
